From ChEMBL document CHEMBL1132237, “Fluorination of 3-(3-(piperidin-1-yl)propyl)indoles and 3-(3-(piperazin-1-yl)propyl)indoles gives selective human 5-HT1D receptor ligands with improved pharmacokinetic profiles” (J Med Chem, 1999)
Several values for one entry are separate records, joined by “and”; a condition that tells them apart may be missing. Equal entries are not always repeated.

Assays:
[1] = target: T1, 5-hydroxytryptamine receptor 1D (Homo sapiens, UniProt P28221); experiment: Displacement of specific [3H]5-HT binding to cloned human 5-hydroxytryptamine 1D receptor expressed in CHO cells; format: cell-based
In short: (§1)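 Radioligand binding to human 5-HT1D and 5-HT1B receptors stably expressed in CHO cells. Radioligand was used at approximately its KD for each receptor. IC50 values are the logarithmic mean of 2–5 independent determinations, each run in duplicate. Maximum variance from the mean of log(IC50) was 4%. Selectivity is IC50(1B)/IC50(1D).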

[2] = target: T1, 5-hydroxytryptamine receptor 1D; experiment: Agonist-induced [35S]GTP-gamma-S, binding in CHO cells stably transfected with human 5-hydroxytryptamine 1D receptor; format: functional, cell-based
In short: (§2)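 [35S]GTPγS binding stimulated by agonist, measured in CHO cells stably transfected with the human 5-HT1D or 5-HT1B receptor. EC50 values are the logarithmic mean of 2–3 independent determinations. Maximum variance of individual log(EC50) values from the mean was 4%.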

[3] = Oral bioavailability in rat; format: ADME, organism-based; conditions: in vivo
In short: (§3)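 Male Sprague–Dawley rats (~300 g) were fasted overnight and tail-artery cannulated under isoflurane, then allowed to recover for at least 30 min. Each received 3 mg/kg by tail-vein bolus (3 mg/mL in PEG 300:5 mM HCl 25:75) or by gavage (0.6 mg/mL in PEG 400:5 mM HCl 25:75), three rats per route. Serial blood was sampled up to 6 h. Plasma was analysed by solid-phase extraction and reverse-phase HPLC with fluorescence detection (ex 235, em 370 nm) against spiked-plasma calibration curves.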

[4] = test system: Rattus norvegicus; experiment: Oral absorption study in rat plasma obtained from hepatic portal vein after 2 hours of administration of 3 mg/kg orally; format: functional, organism-based; design: dose 3 mg/kg
In short: (§4)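 Male Sprague–Dawley rats, fasted overnight and with no surgery, received 3 mg/kg orally as a 0.6 mg/mL solution in PEG 400:5 mM HCl (25:75 v/v). Terminal blood was taken from the heart and hepatic portal vein under isoflurane at 0.5 and 2 h, three rats per time point. Plasma drug was measured by electrospray mass spectrometry. Values are mean ± SEM.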

[5] = target: T2, 5-hydroxytryptamine receptor 1B (Homo sapiens, UniProt P28222); experiment: Efficacy was evaluated relative to human 5-HT1B receptor using [35S]GTP-gamma-S, as radioligand; format: functional
[6] = test system: Rattus norvegicus; experiment: Oral absorption study in rat plasma obtained from cardiac blood samples after 2 hours of administration of 3 mg/kg orally; format: functional, organism-based; design: dose 3 mg/kg; in short: as §4
[7] = target: Serotonin 1 receptors; 5-HT1B & 5-HT1D (Homo sapiens) (UniProt P28222+P28221); experiment: Selectivity towards 5-HT1D and to that of 5-HT1B in CHO cells; format: cell-based; in short: as §1
[8] = target: T2, 5-hydroxytryptamine receptor 1B; experiment: Displacement of specific [3H]5-HT binding to cloned human 5-hydroxytryptamine 1B receptor expressed in CHO cells; format: cell-based; in short: as §1
[9] = pKa value by potentiometric method; format: physicochemical
In short: (§5)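 Potentiometric titration in MeOH–H2O cosolvent with ionic strength set by 0.15 M KCl. Three titrations at different water/cosolvent ratios gave psKa values. Aqueous pKa was obtained by Yasuda–Shedlovsky extrapolation to 100% water, plotting psKa + log[H2O] against 1/ε.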

[10] = target: T2, 5-hydroxytryptamine receptor 1B; experiment: Agonist-induced [35S]GTP-gamma-S, binding in CHO cells stably transfected with human 5-hydroxytryptamine 1B receptor; format: functional, cell-based; in short: as §2
[11] = test system: Rattus norvegicus; experiment: Oral absorption study in rat plasma obtained from hepatic portal vein after 0.5 hours of administration of 3 mg/kg orally; format: functional, organism-based; design: dose 3 mg/kg; in short: as §4
[12] = test system: Rattus norvegicus; experiment: Oral absorption study in rat plasma obtained from cardiac blood samples after 0.5 hours of administration of 3 mg/kg orally; format: functional, organism-based; design: dose 3 mg/kg; in short: as §4
[13] = The compound was evaluated for the pKa units relative to N-methyl-piperazine.; format: physicochemical
[14] = Relative protonation energy of the compound
[15] = pKa value by potentiometric; format: physicochemical; in short: as §5
[16] = target: T1, 5-hydroxytryptamine receptor 1D; experiment: Efficacy was evaluated relative to human 5-hydroxytryptamine 1D receptor using [35S]GTP-gamma-S, as radioligand; format: functional
[17] = Rate of clearance in rat was determined; format: ADME, organism-based; conditions: plasma, read-out: Clp; in short: as §3
[18] = Cmax in rat; format: ADME, organism-based; conditions: in vivo; in short: as §3
[19] = target: T2, 5-hydroxytryptamine receptor 1B; experiment: Efficacy of compound was evaluated relative to human 5-hydroxytryptamine 1B receptor using [35S]GTP-gamma-S, as radioligand; format: functional
[20] = pKa value was determined; format: physicochemical; in short: as §5
[21] = The compound was evaluated for the pKa units relative to N-methyl-piperazine; format: physicochemical

T1 sequence (P28221 whole entry): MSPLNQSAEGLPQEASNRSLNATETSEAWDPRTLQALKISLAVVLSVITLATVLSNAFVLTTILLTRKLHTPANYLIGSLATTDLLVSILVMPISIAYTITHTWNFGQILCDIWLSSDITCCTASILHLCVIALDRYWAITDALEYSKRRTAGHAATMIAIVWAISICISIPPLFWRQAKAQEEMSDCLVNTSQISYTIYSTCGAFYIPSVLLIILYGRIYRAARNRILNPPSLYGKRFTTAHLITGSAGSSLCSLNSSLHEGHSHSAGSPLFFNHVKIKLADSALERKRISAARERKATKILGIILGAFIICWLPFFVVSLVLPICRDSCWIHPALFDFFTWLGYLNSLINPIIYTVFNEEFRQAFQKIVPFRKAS
T2 sequence (P28222 whole entry): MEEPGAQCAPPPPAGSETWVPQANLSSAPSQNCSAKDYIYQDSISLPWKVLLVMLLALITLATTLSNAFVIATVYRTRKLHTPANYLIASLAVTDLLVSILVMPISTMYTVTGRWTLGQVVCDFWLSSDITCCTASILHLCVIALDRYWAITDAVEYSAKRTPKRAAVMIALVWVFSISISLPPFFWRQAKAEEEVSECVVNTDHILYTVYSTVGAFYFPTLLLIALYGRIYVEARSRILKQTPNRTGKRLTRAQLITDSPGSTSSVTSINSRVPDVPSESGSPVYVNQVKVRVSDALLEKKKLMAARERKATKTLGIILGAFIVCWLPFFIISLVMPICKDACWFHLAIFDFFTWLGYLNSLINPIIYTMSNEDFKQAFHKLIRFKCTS

Row | IC50 [1] | EC50 [2] | bioavailability [3] | Efficacy [5] | Selectivity [7] | IC50 [8] | EC50 [10] | clearance [17] | Compound | Plasma concentration [4] | Plasma concentration [6] | Plasma concentration [11] | Plasma concentration [12] | also measured
1 | 0.9 nM | 0.9 nM | 14% | 77% | 69 | 62 nM | 450 nM |  | FC(Cc1c[nH]c2ccc(-n3cnnc3)cc12)CN1CCC(Cc2ccccc2)CC1 (stereo not given) | 258 ng/mL | 46 ng/mL | 781 ng/mL | 196 ng/mL | pKa [9]: 8.7
2 |  |  | 27% |  | 140 |  | 430 nM | 84 mL/min/kg | Fc1cccc(CCN2CCN(CCCc3c[nH]c4ccc(-n5cnnc5)cc34)CC2)c1 |  |  |  |  | Efficacy [19]: 71%; pKa [20]: 8.3

The next lines start with the compound.

Row | Compound | IC50 [1] | EC50 [2] | bioavailability [3] | Efficacy [5] | Selectivity [7] | IC50 [8] | EC50 [10] | clearance [17] | Plasma concentration [4] | Plasma concentration [6] | Plasma concentration [11] | Plasma concentration [12] | also measured
3 | CN1CCCCC1 [N-METHYLPIPERIDINE] |  |  |  |  |  |  |  |  |  |  |  |  | delta pKa [13]: 0; RPE [14]: 0
4 | CN(Cc1ccccc1)C1CCN(CCCc2c[nH]c3ccc(-n4cnnc4)cc23)CC1 | 2.1 nM | 1.5 nM |  | 77% | 67 | 140 nM | 1400 nM |  | 66 ng/mL | 5 ng/mL | 4 ng/mL | < 1 ng/mL | pKa [15]: 9.3
5 | c1ccc(CC2CCN(CCCc3c[nH]c4ccc(-n5cnnc5)cc34)CC2)cc1 | 0.3 nM |  |  | 62% | 63 | 19 nM | 120 nM |  | 33 ng/mL | < 2 ng/mL | 25 ng/mL | < 2 ng/mL | pKa [15]: 9.7
6 | Fc1cccc(CCN2CCN(CC(F)(F)Cc3c[nH]c4ccc(-n5cnnc5)cc34)CC2)c1 | 15 nM | 35 nM |  |  | 107 | 1600 nM |  | 67 mL/min/kg | 61 ng/mL | < 4 ng/mL | 503 ng/mL | < 4 ng/mL | Efficacy [16]: 78%
7 | FC(F)(Cc1c[nH]c2ccc(-n3cnnc3)cc12)CN1CCC(OCc2ccccc2)CC1 | 8.5 nM | 34 nM | 11% | 78% | 118 | 1000 nM | 10000 nM | 43 mL/min/kg |  |  |  |  | pKa [9]: 5.9; Cmax [18]: 157 ng/mL; Efficacy [16]: 100%
8 | CN1CCCC(F)C1 (stereo not given) |  |  |  |  |  |  |  |  |  |  |  |  | delta pKa [13]: -1.83; delta pKa [21]: -3.24; RPE [14]: 4.42 and 2.5
